The values that follow come from ChEMBL document CHEMBL5625176, “Immunosuppressive effects of new thiophene-based KV1.3 inhibitors” (Eur J Med Chem, 2023).

SMILES strings stand for the structures. Converted amounts (≈) assume the structure as drawn. The source made the active and inactive calls. The rule behind the calls is not given here.

In series [1] the target is T1, Potassium voltage-gated channel subfamily A member 3 (Homo sapiens, UniProt P22001). Description: Inhibition of human Kv1.3 expressed in Xenopus laevis Oocyte cells at 10 uM by manual patch clamp method relative to control. Type of series: cell-based. A digest of the protocol:
(§1)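 Human Kv1.3 cRNA injected into defolliculated Xenopus oocytes. Two-electrode voltage clamp 1–4 days later at 18–22 °C in ND96 (pH 7.5). Currents evoked by 1 s depolarizations, with inhibition read at the 0 mV step. Compounds from DMSO stock at ≤0.5% DMSO, either single 10 μM or rising concentrations fitted with the Hill equation for IC50.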
On the technique in general: In patch-clamp work, channel activity is measured electrically.

Series [2] addresses T1, Potassium voltage-gated channel subfamily A member 3. As to the kind of experiment: Inhibition of human Kv1.3 expressed in mouse LTK- cells by manual patch clamp electrophysiological recording. Type of series: cell-based. In short, it runs like this:
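Mouse Ltk⁻ fibroblasts in DMEM/10% horse serum transiently transfected with hKv1.3 plasmid plus eGFP marker, and recorded 24 h later. Whole-cell patch clamp at 20–23 °C. Compounds diluted from DMSO stocks with final DMSO ≤0.1%, with 0.1% DMSO as vehicle control. Normalized current plotted against concentration and fitted with the Hill equation for IC50; mean ± SEM, n = cells.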

The target is the same in series [3]. As to the kind of experiment: Inhibition of Kv1.3 (unknown origin) expressed in PBMC derived PHA-activated T-lymphocyte cells incubated for 5 days by manual patch clamp method. The format is cell-based. A digest of the protocol:
(§2)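 Whole-cell recording on PBMC stimulated 5 days with PHA-L (240 ng/mL); about 90% of cells CD3⁺. Large cells chosen; cells with currents ≤500–600 pA discarded. Bath in mM: 130 NaCl, 5 KCl, 2 CaCl₂, 2 MgCl₂, 10 HEPES, 5 glucose, pH 7.4; pipette KF-based with 11 EGTA, pH 7.2. Leak-subtracted two-step outward K⁺ current. Single concentration 5 μM, or 0.05 nM–50 μM for curves; peak normalized to control.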

For series [4] the target is unchanged. As to the kind of experiment: Inhibition of Kv1.3 (unknown origin) expressed in human PBMC derived PHA-activated T-lymphocyte cells assessed as reduction in total outward potassium current at 5 uM by patch clamp electrophysiology method. Type of series: cell-based. A digest of the protocol: as §2
In series [5] the target is Potassium voltage-gated channel subfamily A member 4 (Homo sapiens) (UniProt P22459). Description: Inhibition of Kv1.4 (unknown origin) expressed in Xenopus laevis Oocyte cells by electrophysiological recordings relative to control. The format is cell-based. The conditions noted are these: concentration not given here. A digest of the protocol:
(§3)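 Kv1.x cRNA expressed in defolliculated Xenopus oocytes and recorded by two-electrode voltage clamp 1–4 days after injection, at 18–22 °C in ND96 pH 7.5. 1 s pulses, analysed at 0 mV. Compounds applied at rising concentrations with ≤0.5% DMSO, and current inhibition relative to control fitted with the Hill equation.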

Series [6] has as its target Potassium voltage-gated channel subfamily A member 5 (Homo sapiens) (UniProt P22460). As to the kind of experiment: Inhibition of Kv1.5 (unknown origin) expressed in Xenopus laevis Oocyte cells by electrophysiological recordings relative to control. Type of series: cell-based. As to conditions: concentration not given here. A digest of the protocol: as §3
Series [7] has as its target Potassium voltage-gated channel subfamily A member 6 (Homo sapiens) (UniProt P17658). Description: Inhibition of Kv1.6 (unknown origin) expressed in Xenopus laevis Oocyte cells by electrophysiological recordings relative to control. Type of series: cell-based. As to conditions: concentration not given here. A digest of the protocol: as §3
The target of series [8] is Potassium voltage-gated channel subfamily A member 1 (Homo sapiens, UniProt Q09470). Description: Inhibition of Kv1.1 (unknown origin) expressed in Xenopus laevis Oocyte cells by electrophysiological recording. Type of series: cell-based. In short, it runs like this: as §3
Chain of Potassium voltage-gated channel subfamily A member 1 (Q09470 whole entry): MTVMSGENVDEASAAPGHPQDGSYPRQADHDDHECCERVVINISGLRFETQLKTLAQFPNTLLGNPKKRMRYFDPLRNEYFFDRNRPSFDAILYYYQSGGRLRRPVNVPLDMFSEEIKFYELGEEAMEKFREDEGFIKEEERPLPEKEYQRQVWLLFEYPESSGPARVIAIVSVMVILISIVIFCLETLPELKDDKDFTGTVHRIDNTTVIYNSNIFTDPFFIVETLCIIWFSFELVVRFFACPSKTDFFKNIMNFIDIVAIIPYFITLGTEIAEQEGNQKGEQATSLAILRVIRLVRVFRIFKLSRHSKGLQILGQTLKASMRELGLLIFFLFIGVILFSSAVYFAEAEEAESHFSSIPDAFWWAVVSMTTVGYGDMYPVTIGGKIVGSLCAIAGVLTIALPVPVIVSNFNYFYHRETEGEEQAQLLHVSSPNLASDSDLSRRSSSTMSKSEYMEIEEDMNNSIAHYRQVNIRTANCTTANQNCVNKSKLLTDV
The target in series [9] is Potassium voltage-gated channel subfamily A member 2 (Homo sapiens, UniProt P16389). As to the kind of experiment: Inhibition of Kv1.2 (unknown origin) expressed in Xenopus laevis Oocyte cells by electrophysiological recording. Type of series: cell-based. In short, it runs like this:
as §3

Series [10] is described as follows: Thermodynamic solubility of the compound at pH 7.4 incubated for 24 hrs under shaking condition by HPLC analysis. The format is physicochemical. The conditions noted are these: buffer, read-out: Therm_solubility. A digest of the protocol:
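Supernatant diluted 1:2 or 1:10 in 0.1% TFA/MeCN 1:1 and quantified by reversed-phase UPLC at 290 nm against a 7-point calibration (1–100 μM). Mean of two independent experiments, in μM.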

A short description of series [11]: Stability of compound in PBS at pH 7.4 measured for >=120 hrs by HPLC analysis. The format is physicochemical. As to conditions: buffer, pH 7.4, 120 h. A digest of the protocol:
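Aqueous stability: 10 mM DMSO stock diluted to a final 50 μM in PBS pH 7.4 with 20% MeCN and 0.5% DMSO, filtered, held at 37 °C. UPLC (BEH C18, 280 nm) injections every 4 h for the first 24 h, then every 8 h. Analyte AUC plotted against time; triplicates.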

In the next series the target is hERG (KCNH2) (Homo sapiens, UniProt Q12809). As to the kind of experiment: Inhibition of hERG overexpressed in HEK293 cells at 5 uM relative to control. The conditions noted are these: HEK293 cells overexpressing hERG. The format is toxicity, cell-based.
Chain of hERG (KCNH2) (Q12809 whole entry): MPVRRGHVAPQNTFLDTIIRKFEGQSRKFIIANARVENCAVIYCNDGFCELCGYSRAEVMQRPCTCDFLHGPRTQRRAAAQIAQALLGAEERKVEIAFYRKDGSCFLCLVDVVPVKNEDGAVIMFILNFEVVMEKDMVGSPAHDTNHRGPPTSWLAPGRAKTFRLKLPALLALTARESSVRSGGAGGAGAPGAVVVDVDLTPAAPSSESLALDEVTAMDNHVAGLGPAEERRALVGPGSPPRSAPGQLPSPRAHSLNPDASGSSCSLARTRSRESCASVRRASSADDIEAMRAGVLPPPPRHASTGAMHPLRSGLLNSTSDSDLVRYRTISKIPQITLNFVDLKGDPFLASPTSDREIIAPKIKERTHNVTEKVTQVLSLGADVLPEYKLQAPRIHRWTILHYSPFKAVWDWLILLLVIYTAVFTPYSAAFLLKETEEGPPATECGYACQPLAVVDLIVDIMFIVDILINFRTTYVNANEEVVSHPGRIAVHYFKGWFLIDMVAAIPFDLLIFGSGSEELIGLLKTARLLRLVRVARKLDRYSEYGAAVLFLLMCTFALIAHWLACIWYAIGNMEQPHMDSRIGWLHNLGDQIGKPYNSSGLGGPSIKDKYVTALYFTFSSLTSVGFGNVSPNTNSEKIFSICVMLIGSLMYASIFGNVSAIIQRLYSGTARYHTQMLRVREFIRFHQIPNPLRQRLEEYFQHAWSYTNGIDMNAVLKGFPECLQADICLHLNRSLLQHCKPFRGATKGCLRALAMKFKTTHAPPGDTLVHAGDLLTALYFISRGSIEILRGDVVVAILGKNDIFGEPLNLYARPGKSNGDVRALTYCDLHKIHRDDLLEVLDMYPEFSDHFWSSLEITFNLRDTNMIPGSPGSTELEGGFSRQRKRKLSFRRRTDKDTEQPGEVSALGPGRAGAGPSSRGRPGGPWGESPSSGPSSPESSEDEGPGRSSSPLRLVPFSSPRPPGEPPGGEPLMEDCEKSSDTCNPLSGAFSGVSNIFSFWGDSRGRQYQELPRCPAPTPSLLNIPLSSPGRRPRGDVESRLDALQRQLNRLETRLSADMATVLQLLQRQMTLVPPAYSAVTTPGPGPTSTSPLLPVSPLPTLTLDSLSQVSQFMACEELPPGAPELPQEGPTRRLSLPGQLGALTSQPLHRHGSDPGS
Series [12] deals with T1, Potassium voltage-gated channel subfamily A member 3. As to the kind of experiment: Inhibition of Kv1.3 in human PBMC derived PHA-activated T-lymphocytes assessed as reduction in intracellular calcium level at 5 uM incubated for 2 hrs by Fluo-4 Ca2+ based flow cytometric analysis relative to control. The format is cell-based. As to conditions: T-lymphocyte. In short, it runs like this: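 PBMC activated 5 days with PHA, then given compounds at 5 μM for 2 h. Scraped and loaded with Fluo-4 (2 μM) plus anti-CD3-APC at 37 °C for 1 h, washed, and held 30 min at 37 °C with compound (5 μM) before flow cytometry. Fluo-4 MFI of the CD3⁺ gate, 3 replicates, normalized to untreated control; n = 4.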
A general note: Calcium flux is commonly read through the fluorescence of an indicator in the cells.

For series [13], the system named is T-cell line. Description: Cytotoxicity against human PBMC derived PHA-activated T-lymphocytes assessed as effect on cell viability by trypan blue staining based analysis. The format is toxicity. As to conditions: 30 µM. In short, it runs like this: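 PBMC purified by Ficoll gradient with red-cell lysis, seeded at 1.5 × 10⁶ cells/mL in RPMI with 10% heat-inactivated serum and 2 mM L-glutamine. Activated with PHA-L 240 ng/mL alongside compounds at 30 μM. Viability of treated versus untreated cells judged by trypan blue staining.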

Series [14] has as its system T-cell line. As to the kind of experiment: Cytotoxicity against human PBMC derived PHA-activated T-lymphocytes assessed as effect on total cell number at 30 uM incubated for 5 days by bright-field microscopic analysis. The conditions noted are these: 120 h, time 5 day. Type of series: toxicity, cell-based. A digest of the protocol:
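Ficoll-purified PBMC at 1.5 × 10⁶ cells/mL in RPMI/10% heat-inactivated serum/2 mM L-glutamine, stimulated with PHA-L 240 ng/mL and exposed to compounds (30 μM) for 5 days. Cells then counted to give total cell number.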

The subject of series [15] is T-cell. As to the kind of experiment: Inhibition of human PBMC derived PHA-activated T-lymphocytes activation assessed as inhibition of colony formation by measuring reduction in colony forming units at 30 uM incubated for 5 days by bright-field microscopic analysis. Type of series: functional, cell-based. As to conditions: time 5.0 day. A digest of the protocol:
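PBMC at 1.5 × 10⁶ cells/mL treated with compounds (30 μM) together with PHA-L (240 ng/mL) for 5 days in RPMI with 10% heat-inactivated bovine calf serum and 2 mM L-glutamine. After medium removal, wells imaged by bright-field microscopy at 2× and colonies (CFU) counted. Mean ± SD of 3 experiments.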

In series [16] the test system is T-cell. Description: Induction of cell cycle arrest at G0/G1 phase in human PBMC derived PHA-activated T-lymphocytes assessed as reduction S phase cells at 30 uM measured after 5 days by flow cytometric analysis. Type of series: functional, cell-based. The conditions noted are these: time 5.0 day. In short, it runs like this:
(§4)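 PHA-activated PBMC exposed to compounds (30 μM) for 5 days in RPMI/10% heat-inactivated calf serum/2 mM L-glutamine, scraped off and incubated 1 h at 4 °C in the dark. Cell cycle read by flow cytometry and scored as G0/G1 versus cycling (S+G2/M) percentage. Mean ± SD of 3 experiments; unpaired t-test against untreated cells.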
(In general: Flow cytometry measures light scatter and fluorescence of single cells or particles in a stream.)

Series [17] has as its target T1, Potassium voltage-gated channel subfamily A member 3. As to the kind of experiment: Inhibition of human Kv1.3 expressed in Xenopus laevis Oocyte cells by Electrophysiology recording. Type of series: cell-based. In short, it runs like this: as §1
Series [18] has the same target. As to the kind of experiment: Selectivity ratio of IC50 for inhibition of human Kv1.3 expressed in mouse LTK- cells to IC50 for inhibition of human Kv1.3 expressed in Xenopus laevis Oocyte cells. The format is cell-based.
The test system of series [19] is T-cell. As to the kind of experiment: Induction of cell cycle arrest at G0/G1 phase in human PBMC derived PHA-activated T-lymphocytes assessed as reduction G2/M phase cells at 30 uM measured after 5 days by flow cytometric analysis. Type of series: functional, cell-based. The conditions noted are these: time 5.0 day. In short, it runs like this:
as §4

T1 sequence (P22001 whole entry): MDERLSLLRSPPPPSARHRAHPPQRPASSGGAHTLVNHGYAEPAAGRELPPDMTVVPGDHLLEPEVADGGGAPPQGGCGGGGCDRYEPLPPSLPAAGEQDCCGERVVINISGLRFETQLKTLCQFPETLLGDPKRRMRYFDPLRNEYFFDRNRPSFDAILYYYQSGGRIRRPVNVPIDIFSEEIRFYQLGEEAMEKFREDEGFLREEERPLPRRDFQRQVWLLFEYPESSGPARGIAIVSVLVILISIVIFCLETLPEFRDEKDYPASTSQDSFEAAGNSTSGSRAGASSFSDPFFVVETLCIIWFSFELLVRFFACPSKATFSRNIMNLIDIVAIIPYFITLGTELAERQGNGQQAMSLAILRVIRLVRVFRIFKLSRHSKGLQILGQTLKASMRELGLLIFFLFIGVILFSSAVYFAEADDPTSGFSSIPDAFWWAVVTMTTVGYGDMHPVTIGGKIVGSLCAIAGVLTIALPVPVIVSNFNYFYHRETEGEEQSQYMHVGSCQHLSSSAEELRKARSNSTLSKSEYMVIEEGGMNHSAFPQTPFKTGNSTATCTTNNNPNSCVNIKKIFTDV
Chain of Potassium voltage-gated channel subfamily A member 6 (Homo sapiens) (P17658 whole entry): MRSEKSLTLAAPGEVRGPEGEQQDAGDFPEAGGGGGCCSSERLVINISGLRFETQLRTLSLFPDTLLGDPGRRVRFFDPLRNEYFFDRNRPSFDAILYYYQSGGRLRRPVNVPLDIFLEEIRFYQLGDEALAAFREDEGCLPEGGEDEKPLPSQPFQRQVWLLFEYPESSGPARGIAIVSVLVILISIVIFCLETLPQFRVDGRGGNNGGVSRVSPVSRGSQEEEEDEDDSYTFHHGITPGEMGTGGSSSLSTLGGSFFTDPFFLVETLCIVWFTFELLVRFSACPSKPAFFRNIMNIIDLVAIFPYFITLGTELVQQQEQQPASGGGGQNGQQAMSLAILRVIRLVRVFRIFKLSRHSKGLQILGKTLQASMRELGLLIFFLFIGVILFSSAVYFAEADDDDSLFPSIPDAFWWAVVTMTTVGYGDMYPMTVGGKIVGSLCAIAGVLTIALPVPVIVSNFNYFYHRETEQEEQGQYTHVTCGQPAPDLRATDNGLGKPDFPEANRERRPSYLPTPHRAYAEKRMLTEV
Chain of Potassium voltage-gated channel subfamily A member 4 (Homo sapiens) (P22459 whole entry): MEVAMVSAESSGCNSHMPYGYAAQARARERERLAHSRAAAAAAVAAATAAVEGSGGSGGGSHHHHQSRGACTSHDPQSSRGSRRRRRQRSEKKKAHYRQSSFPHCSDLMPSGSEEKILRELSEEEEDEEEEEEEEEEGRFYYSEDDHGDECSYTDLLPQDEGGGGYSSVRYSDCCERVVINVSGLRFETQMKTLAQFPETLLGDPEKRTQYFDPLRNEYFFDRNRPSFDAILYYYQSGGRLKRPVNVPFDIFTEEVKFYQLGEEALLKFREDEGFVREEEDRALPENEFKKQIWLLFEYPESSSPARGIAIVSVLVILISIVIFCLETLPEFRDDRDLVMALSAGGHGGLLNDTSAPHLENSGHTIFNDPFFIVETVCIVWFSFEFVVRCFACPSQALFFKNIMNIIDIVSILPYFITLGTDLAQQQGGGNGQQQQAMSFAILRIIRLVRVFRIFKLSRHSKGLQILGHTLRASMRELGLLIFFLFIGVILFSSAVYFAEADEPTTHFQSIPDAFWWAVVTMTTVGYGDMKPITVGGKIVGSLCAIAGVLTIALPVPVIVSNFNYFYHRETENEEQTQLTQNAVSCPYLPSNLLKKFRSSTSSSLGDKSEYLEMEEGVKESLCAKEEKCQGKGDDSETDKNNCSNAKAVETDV
Chain of Potassium voltage-gated channel subfamily A member 5 (Homo sapiens) (P22460 whole entry): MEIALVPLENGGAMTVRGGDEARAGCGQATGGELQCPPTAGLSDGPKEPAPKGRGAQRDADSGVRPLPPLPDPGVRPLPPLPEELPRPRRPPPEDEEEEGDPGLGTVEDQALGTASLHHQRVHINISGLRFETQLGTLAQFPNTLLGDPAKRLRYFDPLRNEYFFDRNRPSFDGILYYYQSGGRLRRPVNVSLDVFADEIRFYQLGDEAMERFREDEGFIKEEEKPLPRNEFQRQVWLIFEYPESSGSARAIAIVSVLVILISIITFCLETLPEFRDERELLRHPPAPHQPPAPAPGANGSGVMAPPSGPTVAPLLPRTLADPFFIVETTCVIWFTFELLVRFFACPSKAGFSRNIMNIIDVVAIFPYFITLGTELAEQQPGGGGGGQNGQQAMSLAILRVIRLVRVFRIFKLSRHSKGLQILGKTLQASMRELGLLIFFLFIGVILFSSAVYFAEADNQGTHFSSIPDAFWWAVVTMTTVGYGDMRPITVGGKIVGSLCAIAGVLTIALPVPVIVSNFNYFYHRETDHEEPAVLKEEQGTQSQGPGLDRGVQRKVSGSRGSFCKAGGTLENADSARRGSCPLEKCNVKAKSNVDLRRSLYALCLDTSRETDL
Chain of Potassium voltage-gated channel subfamily A member 2 (P16389 whole entry): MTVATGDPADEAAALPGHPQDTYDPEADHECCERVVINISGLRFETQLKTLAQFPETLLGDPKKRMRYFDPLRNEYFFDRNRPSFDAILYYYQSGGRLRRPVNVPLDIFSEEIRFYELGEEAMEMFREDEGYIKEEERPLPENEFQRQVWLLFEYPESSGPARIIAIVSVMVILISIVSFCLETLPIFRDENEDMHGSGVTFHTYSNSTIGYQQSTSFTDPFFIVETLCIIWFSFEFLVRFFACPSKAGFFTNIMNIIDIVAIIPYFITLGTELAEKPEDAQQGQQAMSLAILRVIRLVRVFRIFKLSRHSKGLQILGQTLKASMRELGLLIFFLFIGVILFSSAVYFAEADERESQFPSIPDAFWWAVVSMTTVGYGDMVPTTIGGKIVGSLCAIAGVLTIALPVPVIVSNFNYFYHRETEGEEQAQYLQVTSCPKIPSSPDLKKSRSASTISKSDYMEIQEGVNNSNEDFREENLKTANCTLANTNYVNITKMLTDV

The term inhibition denotes the change of the read-out against control, counted positive when it falls. By IC50 is commonly meant the concentration needed to halve the response being measured. For the compound `CCCNC(=O)O[C@H]1CC[C@@](CNC(=O)c2ccccc2OC)(c2ccsc2)CC1`, the inhibition in [1] was 90.7%; in series [5] it was 6.4%; in [6] it was 11.4%; in series [7], -1.1%; in series [12], 27%. The IC50 was 230 nM in [2]; 26.1 nM in series [3]; 124 nM in series [8]; 308 nM in [9]; 136 nM in [17]. Also, the inhibition entry (in [4]; in the series on T-cell [15]) was “Active” each time. Further, the solubility thermodynamic at 24 h in series [10] was found to be 22 µM (≈ 9.47 µg/mL). Also, the Stability entry in series [11] is recorded as “Stable”. On hERG (KCNH2), the inhibition at 5 µM was 21%. The Activity entry with T-cell line [13] and in the series with T-cell line [14] was “Non-Toxic” in each case. Moreover, the result in the series on T-cell [16] and in the series on T-cell [19] was Active. In addition, the Ratio IC50 in series [18] is < 2.
